From ChEMBL document CHEMBL1143122, “Novel analogs of D-e-MAPP and B13. Part 1: synthesis and evaluation as potential anticancer agents” (Bioorg Med Chem, 2008)

Assays:
Type in all cases: functional
K562 = assay: Antiproliferative activity against human K562 cells after 48 hrs; settings: K562, 48 h
Outline: (§1)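 NCI 60-cell screen. Cells were grown in RPMI 1640 with 5% FBS and 2 mM L-glutamine, then plated at 5,000–40,000 cells/well according to doubling time and preincubated for 24 h at 37 °C in 5% CO2. Compounds were dissolved in DMSO at 400× the top final concentration and tested at five 10-fold dilutions from 10−4 to 10−8 M for 48 h. Growth was read spectrophotometrically; GI50 is 50% net protein reduction.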

OVCAR-4 = assay: Antiproliferative activity against human OVCAR4 cells after 48 hrs; settings: OVCAR-4, 48 h; outline: as §1
NCI-H23 = assay: Antiproliferative activity against human NCI-H23 cells after 48 hrs; settings: NCI-H23, 48 h; outline: as §1
RPMI-8226 = assay: Antiproliferative activity against human RPMI8226 cells after 48 hrs; settings: RPMI-8226, 48 h; outline: as §1
MDA-MB-231 = assay: Antiproliferative activity against human MDA-MB-231 cells after 48 hrs; settings: MDA-MB-231, 48 h; outline: as §1
COLO 205 = assay: Antiproliferative activity against human COLO205 cells after 48 hrs; settings: COLO 205, 48 h; outline: as §1
SF-295 = assay: Antiproliferative activity against human SF295 cells after 48 hrs; settings: SF-295, 48 h; outline: as §1
U-251 = assay: Antiproliferative activity against human U251 cells after 48 hrs; settings: U-251, 48 h
Outline: (§2)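 NCI 60-cell-line screen. Lines grown in RPMI 1640 with 5% fetal bovine serum and 2 mM L-glutamine, plated at 5,000–40,000 cells/well according to doubling time, left 24 h at 37 °C in 5% CO2. Drug stocks in DMSO at 400-fold the top final concentration. Five 10-fold dilutions, 10−4 to 10−8 M, incubated 48 h. Growth read spectrophotometrically as net protein; GI50 taken as 50% reduction.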

SF-268 = assay: Antiproliferative activity against human SF268 cells after 48 hrs; settings: SF-268, 48 h; outline: as §1
BT-549 = assay: Antiproliferative activity against human BT549 cells after 48 hrs; settings: BT-549, 48 h; outline: as §1
TK-10 = assay: Antiproliferative activity against human TK10 cells after 48 hrs; settings: TK-10, 48 h; outline: as §2
SK-MEL-2 = assay: Antiproliferative activity against human SKMEL2 cells after 48 hrs; settings: SK-MEL-2, 48 h; outline: as §1
HOP-92 = assay: Antiproliferative activity against human HOP92 cells after 48 hrs; settings: HOP-92, 48 h; outline: as §1
DU-145 = assay: Antiproliferative activity against human DU145 cells after 48 hrs; settings: DU-145, 48 h; outline: as §1
HCC 2998 = assay: Antiproliferative activity against human HCC2998 cells after 48 hrs; settings: HCC 2998, 48 h; outline: as §1
PC-3 = assay: Antiproliferative activity against human PC3 cells after 48 hrs; settings: PC-3, 48 h; outline: as §1
786-0 = assay: Antiproliferative activity against human 786-0 cells after 48 hrs; settings: 786-0, 48 h; outline: as §1
[1] = read-out: Log LC50 (the source's name) (converted)

## C[C@@H](NC(=O)CCCCCCCCCCCCCCC[n+]1ccccc1)[C@@H](O)c1ccccc1.[Br-]
K562
  GI50: 0.832 µM
  LC50: > 100 µM
K562; read-out: Log TGI (converted)
  TGI: 3.98 µM
OVCAR-4
  GI50: 1.7 µM
  LC50: > 100 µM
OVCAR-4; read-out: Log TGI (converted)
  TGI: 5.37 µM
NCI-H23
  GI50: 2.95 µM
NCI-H23; [1]
  CC50: 56.2 µM
NCI-H23; read-out: Log TGI (converted)
  TGI: 11.7 µM
RPMI-8226
  GI50: 0.288 µM
RPMI-8226; [1]
  CC50: 5.13 µM
RPMI-8226; read-out: Log TGI (converted)
  TGI: 1.91 µM
MDA-MB-231
  GI50: 1.74 µM
  LC50 (50% lethal concentration): 7.59 µM
MDA-MB-231; read-out: Log TGI (converted)
  TGI: 3.63 µM
COLO 205
  GI50: 1.38 µM
COLO 205; read-out: Log TGI (converted)
  TGI: 3.02 µM
SF-295
  GI50: 8.32 µM
  LC50: 63.1 µM
SF-295; read-out: Log TGI (converted)
  TGI: 24 µM
U-251
  GI50: 1.41 µM
U-251; [1]
  CC50: 5.25 µM
U-251; read-out: Log TGI (converted)
  TGI: 2.75 µM
SF-268
  GI50: 1.66 µM
  LC50: 6.03 µM
SF-268; read-out: Log TGI (converted)
  TGI: 3.16 µM
BT-549
  GI50: 0.0692 µM
  LC50: 3.39 µM
BT-549; read-out: Log TGI (converted)
  TGI: 1.07 µM
TK-10
  GI50: 4.9 µM
TK-10; [1]
  CC50: 40.7 µM
TK-10; read-out: Log TGI (converted)
  TGI: 15.8 µM
SK-MEL-2
  GI50: 2.19 µM
SK-MEL-2; read-out: Log TGI (converted)
  TGI: 4.37 µM
HOP-92
  GI50: 0.0407 µM
  LC50: 5.75 µM
HOP-92; read-out: Log TGI (converted)
  TGI: 0.912 µM
DU-145
  GI50: 3.47 µM
DU-145; [1]
  CC50: 49 µM
DU-145; read-out: Log TGI (converted)
  TGI: 15.1 µM
HCC 2998
  GI50: 1.51 µM
HCC 2998; [1]
  CC50: 6.03 µM
HCC 2998; read-out: Log TGI (converted)
  TGI: 3.02 µM
PC-3
  GI50: 1.38 µM
  LC50: 15.1 µM
PC-3; read-out: Log TGI (converted)
  TGI: 3.98 µM
786-0
  GI50: 2.63 µM
